The data set deals with MDA-MB-231. The data set can be described thus: Cytotoxicity against human MDA-MB-231 cells assessed as reduction in cell viability up to 5 uM after 72 hrs by MTT assay. The data set is classed as cell-based. Conditions: mda-mb-231, 72 h. Summed up: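 MCF-7, MDA-MB-231 and U-343 cells exposed 24, 48 and 72 h to 0.05, 0.5, 5 and 50 μM compound; viability by MTT reduction to formazan versus vehicle; mean ± SD of at least three independent experiments.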

As for `COc1cc2c(cc1OCCCN1CCCC1)N=C(C1CCCCC1)CN=C2NC1CCN(C(C)C)CC1`, the Activity result is “Non-Toxic”.

Values taken from ChEMBL document CHEMBL4400539, “Discovery of a Novel Chemotype of Histone Lysine Methyltransferase EHMT1/2 (GLP/G9a) Inhibitors: Rational Design, Synthesis, Biological Evaluation, and Co-crystal Structure” (J Med Chem, 2019).
